Test results: ChEMBL document CHEMBL1137693, “Antiamoebic coumarins from the root bark of Adina cordifolia and their new thiosemicarbazone derivatives” (Eur J Med Chem, 2009)

assay: Cytotoxicity against rat H9c2 cells assessed as cell viability at 3.125 to 200 ug/ml after 48 hrs by MTT assay; type: cell-based; settings: read-out: Activity
Outline: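 Rat H9c2 cardiac myoblasts maintained in high-glucose DMEM with 10% heat-inactivated FBS and antibiotics at 37 °C, 5% CO₂. Subconfluent cells exposed 48 h to 3.125–200 μg/ml. MTT (5 mg/ml) added for 45 min at 37 °C; formazan dissolved in acid isopropanol, absorbance read at 570 nm (reference 655 nm). Viability relative to untreated controls; triplicate.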

SMILES | viability at 48 h [%]
C/C(=N\NC(=S)N1CCC(Cc2ccccc2)CC1)c1c(O)ccc2ccc(=O)oc12 | > 80
C/C(=N\NC(=S)NCc1ccccc1)c1c(O)ccc2ccc(=O)oc12 | > 80
C/C(=N\NC(=S)NC12CC3CC(CC(C3)C1)C2)c1c(O)ccc2ccc(=O)oc12 | > 80
